Counter-ions that a name gives are not always drawn. Activity calls are given as the source filed them. No cut-off for these calls is given here.
What was measured:
HL-60 = test: Cytotoxicity against human HL60 cells; assay type: functional, cell-based
Method in brief: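 Growth of human tumour cells measured by the MTT or SRB method, with adriamycin as the positive control.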

[1] = Inhibition of LPS-induced NF-kappaB (unknown origin) activation transfected in mouse RAW264.7 cells preincubated for 2 hrs followed by LPS challenge measured after 4 hrs by luciferase reporter gene assay; assay type: cell-based
Method in brief: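 RAW264.7 cells were seeded at 2.5 × 10^5 per well and held at 37 °C for 24 h. They were then transiently transfected with pNF-κB-Luc plasmid (0.5 μg/well) using lipofectamine 2000. After 24 h, compounds were added for 2 h, then LPS (0.1 μg/mL) for a further 4 h. Read-out was Steady-Glo luciferase, with PDTC as the positive control, and IC50 was derived.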

A549 = test: Cytotoxicity against human A549 cells

SMILES	Activity (HL-60)	IC50 [1]	IC50 (HL-60)	IC50 (A549)
COc1ccc(O)c(C/C=C(\C)CC/C=C(\C)CC[C@@H](O)C(C)(C)O)c1O [(+)-MONOCYCLOALTERNARENE A]	inactive	45 µM	–	–
C/C(=C\CC[C@]1(C)OC2=C(C[C@@H]1O)C(=O)[C@H](O)CC2)CC/C=C(\C)C(=O)O	inactive	> 100 µM	–	–
C/C(=C\CC[C@](C)(O)[C@@H]1CC2=C(CC[C@@H](O)C2=O)O1)CC/C=C(\C)C(=O)O	inactive	85 µM	–	–
C/C(=C\CC[C@]1(C)OC2=C(C[C@@H]1O)C(=O)CC[C@H]2O)CC/C=C(\C)C(=O)O	inactive	> 100 µM	–	–
CO[C@@H]1C[C@H](O)C(O)=C(C/C=C(\C)CC/C=C(\C)CCCC(C)C(=O)O)C1=O (stereo partly drawn)	inactive	42 µM	–	–
C/C(=C\Cc1cc(C(=O)O)cc(O)c1O)CC/C=C(\C)CC[C@@H](O)C(C)(C)O [(+)-MONOCYCLOALTERNARENE B]	inactive	47 µM	–	–
C/C(=C\CC[C@@H](C)C1=CC[C@@]2(C)OC3=C(C[C@@H]12)C(=O)[C@H](O)CC3)CO	inactive	50 µM	–	–
CO[C@@H]1C[C@H](O)C2=C(C[C@H]3[C@H](C(C)(O)CCC=C(C)C)CC[C@@]3(C)O2)C1=O (stereo partly drawn) [TRICYCLOALTERNARENE B]	inactive	76 µM	–	–
CC(C)=CCCC(C)(O)[C@@H]1CC[C@@]2(C)OC3=C(C[C@@H]12)C(=O)CC[C@H]3O (stereo partly drawn) [TRICYCLOALTERNARENE C]	inactive	75 µM	–	–
CC(C)=CCC[C@](C)(O)[C@H](O)CC[C@](C)(O)[C@@H]1CC2=C(CC[C@@H](O)C2=O)O1	inactive	62 µM	–	–
C/C(=C\CC[C@](C)(O)[C@@H]1CC2=C(CC[C@@H](O)C2=O)O1)CC[C@@H](O)C(C)(C)O	inactive	70 µM	–	–
S=C(S)N1CCCC1 [PYRROLIDINE DITHIOCARBAMIC ACID, AMMONIUM SALT]	–	3 µM	–	–
CC(C)=CCC[C@H](C)[C@@H]1CC[C@](C)(O)[C@]12CC1=C(O2)[C@H](O)CCC1=O [TRICYCLOALTERNARENE A]	inactive	52 µM	–	–
COc1cccc2c1C(=O)c1c(O)c3c(c(O)c1C2=O)C[C@@](O)(C(=O)CO)C[C@@H]3O[C@H]1C[C@H](N)[C@H](O)[C@H](C)O1 [DOXORUBICIN]	–	–	0.09 µM	0.35 µM
C/C(C=O)=C\CC[C@@H](C)C1=CC[C@@]2(C)OC3=C(C[C@@H]12)C(=O)[C@H](O)CC3	inactive	39 µM	–	–
CO[C@@H]1C[C@H](O)C(O)=C(C/C=C(\C)CC/C=C(\C)CC/C=C(\C)C(=O)O)C1=O	inactive	58 µM	–	–
C/C(=C\CC[C@](C)(O)[C@@H]1CC2=C(O1)[C@H](O)CCC2=O)CC/C=C(\C)C(=O)O	inactive	67 µM	–	–
